Assay results from PubChem BioAssay.
Results filed as inconclusive are left out.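 How the source made its calls, unless noted: active means cell viability at or below a set limit in both duplicate runs, the limit being the all-compound median minus 4 SD (cut at about 23% in these data, passing the limit was not always enough); inconclusive means no clear call, values can overlap the other calls; inactive means the rest.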

Columns and labels:
[1] = S. cerevisiae growth inhibition in permissive medium (OD615), pilot counter-assay for S. cerevisiae lifespan shortening project, permissive growth control (AID 705;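 active means growth inhibition above 25% in both replicates, a cutoff set 3 SD above the mean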); settings: OD615, 24 h, at 10 µM, active compounds read high
Summary of the method: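 System: S. cerevisiae with engineered DeaD lifespan system / Measured by: absorbance (optical density) at 615 nm / Read-out: reduction in yeast growth (OD615) / Times: 4 h cell pre-growth, 24 h exposure at 30 °C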

[2] = S. cerevisiae growth inhibition in restrictive medium, OD615, pilot screen, restrictive growth control, yeast lifespan reduction project (AID 706;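 active means growth inhibition above a set limit, 3 SD over mean compound inhibition, in both replicates, cut at about 43% in these data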;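 further: modified DeaD lifespan yeast strain shifted to restrictive glucose medium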); settings: OD615, 48 h, at 10 µM, active compounds read high
Summary of the method: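 System: Engineered S. cerevisiae DeaD strain | Buffer or medium: Glucose-based CSMM-D restrictive medium | Schedule: 4 h pre-incubation, 48 h exposure at 30 °C | Technique: Optical density at 615 nm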

[3] = doxorubicin toxicity protection in MRP-1 cells – H69AR cells, CellTiter-Glo, duplicate, MRP-1 activator project, pilot screen (AID 807;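 active means viability increase at or above a cutoff of the median across tested compounds plus 3 SD, cut at about 8.5% in these data, passing the limit was not always enough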;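 further: compound pretreatment 18-22 h then 72 h combined with doxorubicin; 0% = doxorubicin alone and 100% = vehicle without doxorubicin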); settings: H69AR viability with doxorubicin, CellTiter-Glo luminescence; at 10 µM; active compounds read high
[4] = viability of HCT116 without oncogenic beta-catenin – human colon tumor cells, pilot screen (AID 823); settings: HCT116 beta-catenin knockout viability, CellTiter-Glo, 60 h; at 10 µM; active compounds read low;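 further: 0% = wells killed by 20 µM Hyamine and 100% = untreated DMSO cell wells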
[5] = viability of PTEN-null HCT116 cells – cell-based, HCT116 clonal line, CellTiter-Glo, pilot screen (AID 824;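 active means viability at or below 27.92% in each of two runs, the all-compound median minus 4 SD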;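 further: 0% = 20 µM Hyamine control and 100% = vehicle cell control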); settings: HCT116 PTEN-deleted viability, 60 h, at 10 µM, active compounds read low
[6] = RAM pathway blockade in budding yeast – dse1pr::URA3 reporter, 5-FOA selection, pilot screen (AID 869;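 active means inhibition over a set limit, the all-compound mean plus 3 SD, in both replicate runs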;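 further: 0% = DMSO wells with no growth and 100% = 10 µM 1-NA-PP1 with full growth; RAM network block rescues cells from 5-FOA so hits raise OD615 growth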); settings: S. cerevisiae dse1pr::URA3 5-FOA growth, OD615, 2 d; at 10 µM; active compounds read high; strain carries analog-sensitive mutant Cbk1 kinase
[7] = RAM signaling pathway blockade in yeast – S. cerevisiae, Pdr1DBD-CYC8 efflux-inhibited sensitized strain, primary screen (AID 1298;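 active means RAM network inhibition above 8.4% in each of two replicates, 3 SD over the compound average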;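 further: 0% = DMSO untreated cells without growth and 100% = 10 µM 1-NA-PP1 full growth; higher means more yeast growth rescued from 5-FOA killing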); settings: S. cerevisiae cbk1-as DSE1-URA3 strain, 5-FOA growth OD615, 2 d; at 50 µM; active compounds read high

CN1CCN(CCNC(=O)c2cc3c(=O)n(C)c4ccccc4c3n2C)CC1
inactive: growth inhibition [1] -12.9% | growth inhibition [2] -20% | viability increase [3] -4.6% | viability [4] 82.3% | viability [5] 81.3% | inhibition [6] 0.755% | RAM network inhibition [7] 1.04%

CCOC(=O)N1CCC(N2CC34C=CC(O3)C(C(=O)Nc3ccc(OCC)cc3)C4C2=O)CC1 (configuration not stated)
inactive: growth inhibition [1] 0.885% | growth inhibition [2] 0.91% | viability increase [3] 2.9% | viability [4] 108% | viability [5] 112% | inhibition [6] 0.595% | RAM network inhibition [7] 3.14%

O=C(Nc1nccs1)C12CC3CC(C1)CC(C(=O)Nc1nccs1)(C3)C2
inactive: growth inhibition [1] 1.86% | growth inhibition [2] 28.3% | viability increase [3] -2.85% | viability [4] 75.3% | viability [5] 78.7% | inhibition [6] 1.25% | RAM network inhibition [7] 2.5%

Cc1nc2ccccn2c1C(=O)NC1CCCCC1
inactive: growth inhibition [1] 4.45% | growth inhibition [2] 1.56% | viability increase [3] -1.3% | viability [4] 101% | viability [5] 103% | inhibition [6] 1.17% | RAM network inhibition [7] -0.77%

c1ccc(N2CCOCC2)c(Nc2nc3ccccc3n3cnnc23)c1
inactive: growth inhibition [1] -8.77% | growth inhibition [2] -1.25% | viability increase [3] -2.57% | viability [4] 66.3% | viability [5] 49.1% | inhibition [6] 1.02% | RAM network inhibition [7] 9.05%

COc1ccc(NC2=C(C)C(=O)CC2)cc1
inactive: growth inhibition [1] 7.55% | growth inhibition [2] -3.12% | viability increase [3] -4.82% | viability [4] 65.9% | viability [5] 69.5% | inhibition [6] 0.505% | RAM network inhibition [7] 1.49%

O=S(=O)(c1ccc(Br)cc1)N1CCN(c2cc(-c3ccccc3)nc3ncnn23)CC1
inactive: growth inhibition [1] -4.71% | growth inhibition [2] -15.6% | viability increase [3] -5.82% | viability [4] 61.9% | viability [5] 71.9% | inhibition [6] 2.37% | RAM network inhibition [7] 2.33%

Oc1c(/C=N/c2ncn[nH]2)ccc2ccccc12
inactive: growth inhibition [1] -9.29% | growth inhibition [2] -4.74% | viability increase [3] -0.29% | viability [4] 98.3% | viability [5] 101% | inhibition [6] -0.085% | RAM network inhibition [7] -1.12%

COCCNC(=O)CN(c1ccccc1OC)S(C)(=O)=O
inactive: growth inhibition [1] -6.76% | growth inhibition [2] 1.17% | viability increase [3] 0.7% | viability [4] 101% | viability [5] 101% | inhibition [6] 2.75% | RAM network inhibition [7] 0.67%

CC1(C)Oc2ccc3ccc(=O)oc3c2/C(=C/N)C1=O
inactive: growth inhibition [1] -6.37% | growth inhibition [2] -4.45% | viability increase [3] -4.51% | viability [4] 88.5% | viability [5] 81.7% | inhibition [6] 0.535% | RAM network inhibition [7] -0.57%

CCOC(=O)C1=C(C)N=c2s/c(=C\C(=O)OC)c(=O)n2C1c1ccc(OC)cc1 (configuration not stated)
inactive: growth inhibition [1] -2.88% | growth inhibition [2] 11.6% | viability increase [3] -2.64% | viability [4] 100% | viability [5] 101% | inhibition [6] 1.73% | RAM network inhibition [7] 4.95%

CCOC(=O)c1c(C2CCN(C(=O)OCC)CC2)nc2ccccn12
inactive: growth inhibition [1] -9.71% | growth inhibition [2] -12.6% | viability increase [3] -1.79% | viability [4] 95.4% | viability [5] 88.7% | inhibition [6] 2.99% | RAM network inhibition [7] 2.43%

O=c1oc2ccccc2n1CCCOc1ccccc1
inactive: growth inhibition [1] 1.24% | growth inhibition [2] -1.04% | viability increase [3] 1.28% | viability [4] 98.1% | viability [5] 96.5% | inhibition [6] 2.02% | RAM network inhibition [7] 1.62%

O=C1c2ccccc2C(=O)N1CCC(=O)N1CCCc2ccccc21
inactive: growth inhibition [1] -19.9% | growth inhibition [2] -13.7% | viability increase [3] -0.26% | viability [4] 93.8% | viability [5] 96.8% | inhibition [6] 2.32% | RAM network inhibition [7] 7.36%

O=S(=O)(NCC(c1cccnc1)N1CCN(c2ccc(F)cc2)CC1)c1cccs1 (configuration not stated)
inactive: growth inhibition [1] -0.1% | growth inhibition [2] -0.165% | viability increase [3] -1.56% | viability [4] 87.9% | viability [5] 86.8% | inhibition [6] 2.22% | RAM network inhibition [7] 3.87%

Cc1cc(-n2c(SCCC#N)nnc2-c2cccnc2)ccc1Cl
inactive: growth inhibition [1] -12.4% | growth inhibition [2] -22.3% | viability increase [3] -2.79% | viability [4] 98.7% | viability [5] 94.5% | inhibition [6] 3.32% | RAM network inhibition [7] 5.99%

O=C(NCCN1CCN(c2cccc(Cl)c2)CC1)C1CCCN(S(=O)(=O)c2cnc[nH]2)C1 (configuration not stated)
inactive: growth inhibition [1] 3.09% | growth inhibition [2] 3.15% | viability increase [3] -1.5% | viability [4] 91.1% | viability [5] 89.7% | inhibition [6] 0.895% | RAM network inhibition [7] 5.7%

CCC(C)NC(=O)c1cc(-c2ccccc2O)on1 (configuration not stated)
inactive: growth inhibition [1] -10.7% | growth inhibition [2] -4.76% | viability increase [3] -1.23% | viability [4] 94% | viability [5] 86.2% | inhibition [6] 1.73% | RAM network inhibition [7] 2.61%

CCN(CC)CCNC(=O)c1sc2nc(-c3ccccc3)cn2c1C
inactive: growth inhibition [1] -2.38% | growth inhibition [2] 6.54% | viability increase [3] -1.73% | viability [4] 83.2% | viability [5] 81.4% | inhibition [6] 0.06% | RAM network inhibition [7] 1.57%

CC(C)(C)NC(=O)CSc1nccn1Cc1ccccc1
inactive: growth inhibition [1] -11.7% | growth inhibition [2] -5.1% | viability increase [3] -1.52% | viability [4] 95.9% | viability [5] 93% | inhibition [6] 1.66% | RAM network inhibition [7] 4.82%

CCOCN(C(=O)Cn1c(CO)nc2ccccc21)c1c(C)cccc1CC
inactive: growth inhibition [1] -10.7% | growth inhibition [2] 0.69% | viability increase [3] -3.12% | viability [4] 89.4% | viability [5] 94.4% | inhibition [6] 2.68% | RAM network inhibition [7] 7.56%

O=C(Cn1cc2c(n1)CCCC2)NCc1cccc(Cl)c1
inactive: growth inhibition [1] 4.46% | growth inhibition [2] 5.37% | viability increase [3] -0.45% | viability [4] 107% | viability [5] 99.3% | inhibition [6] 1.62% | RAM network inhibition [7] 3.09%

CC(C)NC(=O)c1cc2c(-c3ccc(Cl)cc3)nn(C)c2s1
inactive: growth inhibition [1] -10.4% | growth inhibition [2] 3.42% | viability increase [3] -6.18% | viability [4] 74.5% | viability [5] 76.8% | inhibition [6] 3.84% | RAM network inhibition [7] 4.3%

CCOCC(=O)NCc1ccc2c(c1)cc(C)n2C
inactive: growth inhibition [1] -13.8% | growth inhibition [2] -14% | viability increase [3] -1.45% | viability [4] 103% | viability [5] 97.3% | inhibition [6] 0.65% | RAM network inhibition [7] 0.21%

COc1cc(OC)cc(C(=O)NCCn2ccc3ccccc32)c1
inactive: growth inhibition [1] -5.04% | growth inhibition [2] 0.31% | viability increase [3] -3.92% | viability [4] 92.8% | viability [5] 92.3% | inhibition [6] 1.16% | RAM network inhibition [7] 7.95%

COc1cc(NC(=O)c2onc(C)c2Cl)c(OC)cc1Cl
inactive: growth inhibition [1] -3% | growth inhibition [2] -6.72% | viability increase [3] -5.82% | viability [4] 91.7% | viability [5] 94.5% | inhibition [6] 1.35% | RAM network inhibition [7] 3.23%

O=S(=O)(NCc1csc(-c2ccccc2)n1)c1ccc(Cl)s1
inactive: growth inhibition [1] -17.6% | growth inhibition [2] -16.7% | viability increase [3] -0.6% | viability [4] 96.9% | viability [5] 102% | inhibition [6] 0.21% | RAM network inhibition [7] 5.99%

COc1ccc(OC)c2c1CC(C)(C)NC2=O
inactive: growth inhibition [1] 0.615% | growth inhibition [2] 7.13% | viability increase [3] -0.54% | viability [4] 88.3% | viability [5] 96.9% | inhibition [6] 1.83% | RAM network inhibition [7] 3.75%

COc1ccc(C(=O)C(OC(=O)CNC(=O)c2ccco2)c2ccccc2)cc1 (configuration not stated)
inactive: growth inhibition [1] -11.8% | growth inhibition [2] 3.51% | viability increase [3] -3.65% | viability [4] 100% | viability [5] 102% | inhibition [6] 1.49% | RAM network inhibition [7] 2.66%

Cc1nc2ccc(S(=O)(=O)NC(C(=O)NC3CCCC3)C(C)C)cc2s1 (configuration not stated)
inactive: growth inhibition [1] -5.81% | growth inhibition [2] -1.42% | viability increase [3] -0.4% | viability [4] 102% | viability [5] 101% | inhibition [6] 1.04% | RAM network inhibition [7] 1.87%

O=c1oc(-c2cccnc2)nc2ccccc12
inactive: growth inhibition [1] -8.07% | growth inhibition [2] -3.38% | viability increase [3] -0.21% | viability [4] 107% | viability [5] 96.1% | inhibition [6] 0.595% | RAM network inhibition [7] -0.11%

Cc1ccc(OCC(=O)O)c(-n2nc3ccccc3n2)c1
inactive: growth inhibition [1] -10.3% | growth inhibition [2] 0.43% | viability increase [3] 0.43% | viability [4] 89.9% | viability [5] 102% | inhibition [6] 2.7% | RAM network inhibition [7] 2.69%

CCCn1c(CNc2ccc(Br)cc2)nc2ccccc21
inactive: growth inhibition [1] -11.7% | growth inhibition [2] -9.32% | viability increase [3] -3.5% | viability [4] 88.2% | viability [5] 82.7% | inhibition [6] 1.47% | RAM network inhibition [7] 1.62%

Cc1cc(Nc2ccc(Br)cc2)n2nc(C)nc2n1
inactive: growth inhibition [1] -14% | growth inhibition [2] -2.33% | viability increase [3] -2.63% | viability [4] 96.2% | viability [5] 88.3% | inhibition [6] 2.85% | RAM network inhibition [7] 4.46%

COc1ccc(COC(=O)C2=C(C)NC(=O)NC2c2ccc(O)c(OC)c2)cc1 (configuration not stated)
inactive: growth inhibition [1] -12% | growth inhibition [2] -17.8% | viability increase [3] 3.03% | viability [4] 93.1% | viability [5] 89.2% | inhibition [6] 0.34% | RAM network inhibition [7] 1.52%

COc1ccc(-c2nc(CS(=O)CC(=O)NCc3ccco3)c(C)o2)cc1 (configuration not stated)
inactive: growth inhibition [1] -8.38% | growth inhibition [2] 17.3% | viability increase [3] -4.45% | viability [4] 92.5% | viability [5] 100% | inhibition [6] 1.88% | RAM network inhibition [7] 0.58%
